Reference: ChEMBL document CHEMBL1671834, “Novel 3-aryl indoles as progesterone receptor antagonists for uterine fibroids” (ACS Med Chem Lett, 2011)
Calls of active or inactive are those of the source. No cut-off for these calls is given here.

Key:
Progesterone receptor [1] = biological target: T1, Progesterone receptor (Homo sapiens, UniProt P06401); experiment: Displacement of [3H]methyltrienolone from human progesterone receptor expressed in HEK293 cells; type: cell-based
T1 sequence (P06401 whole entry): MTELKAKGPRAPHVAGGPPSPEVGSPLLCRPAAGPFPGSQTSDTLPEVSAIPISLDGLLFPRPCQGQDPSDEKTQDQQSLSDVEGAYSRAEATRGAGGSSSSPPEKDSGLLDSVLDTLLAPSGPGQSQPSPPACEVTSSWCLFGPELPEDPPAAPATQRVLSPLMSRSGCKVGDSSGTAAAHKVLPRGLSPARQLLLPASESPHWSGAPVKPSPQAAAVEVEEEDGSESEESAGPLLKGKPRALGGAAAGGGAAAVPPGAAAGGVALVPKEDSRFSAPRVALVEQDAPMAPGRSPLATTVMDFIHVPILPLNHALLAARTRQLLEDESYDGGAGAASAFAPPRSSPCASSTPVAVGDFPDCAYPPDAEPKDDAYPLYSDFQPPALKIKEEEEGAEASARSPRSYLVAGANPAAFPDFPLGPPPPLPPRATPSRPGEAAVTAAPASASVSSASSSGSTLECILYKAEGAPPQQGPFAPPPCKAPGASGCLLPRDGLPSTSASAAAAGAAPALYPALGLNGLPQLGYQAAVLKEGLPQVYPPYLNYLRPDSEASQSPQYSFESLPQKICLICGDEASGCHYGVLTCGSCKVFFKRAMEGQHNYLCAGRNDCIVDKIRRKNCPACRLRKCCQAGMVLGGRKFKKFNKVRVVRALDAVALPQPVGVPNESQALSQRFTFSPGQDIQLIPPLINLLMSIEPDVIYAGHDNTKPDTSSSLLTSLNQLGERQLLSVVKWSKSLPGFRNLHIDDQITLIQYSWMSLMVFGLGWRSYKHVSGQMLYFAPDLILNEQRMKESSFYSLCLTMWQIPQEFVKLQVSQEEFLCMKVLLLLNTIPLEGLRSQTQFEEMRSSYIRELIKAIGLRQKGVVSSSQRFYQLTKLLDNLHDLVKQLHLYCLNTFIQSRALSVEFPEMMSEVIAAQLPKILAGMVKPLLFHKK
Method in brief: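 Competitive binding to recombinant full-length human receptors against tritium-labelled standards. Values are geometric means of at least duplicate determinations.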

Androgen receptor = biological target: T2, Androgen receptor (Homo sapiens, UniProt P10275); experiment: Displacement of [3H]methyltrienolone from human androgen receptor expressed in HEK293 cells; type: cell-based
T2 sequence (P10275 whole entry): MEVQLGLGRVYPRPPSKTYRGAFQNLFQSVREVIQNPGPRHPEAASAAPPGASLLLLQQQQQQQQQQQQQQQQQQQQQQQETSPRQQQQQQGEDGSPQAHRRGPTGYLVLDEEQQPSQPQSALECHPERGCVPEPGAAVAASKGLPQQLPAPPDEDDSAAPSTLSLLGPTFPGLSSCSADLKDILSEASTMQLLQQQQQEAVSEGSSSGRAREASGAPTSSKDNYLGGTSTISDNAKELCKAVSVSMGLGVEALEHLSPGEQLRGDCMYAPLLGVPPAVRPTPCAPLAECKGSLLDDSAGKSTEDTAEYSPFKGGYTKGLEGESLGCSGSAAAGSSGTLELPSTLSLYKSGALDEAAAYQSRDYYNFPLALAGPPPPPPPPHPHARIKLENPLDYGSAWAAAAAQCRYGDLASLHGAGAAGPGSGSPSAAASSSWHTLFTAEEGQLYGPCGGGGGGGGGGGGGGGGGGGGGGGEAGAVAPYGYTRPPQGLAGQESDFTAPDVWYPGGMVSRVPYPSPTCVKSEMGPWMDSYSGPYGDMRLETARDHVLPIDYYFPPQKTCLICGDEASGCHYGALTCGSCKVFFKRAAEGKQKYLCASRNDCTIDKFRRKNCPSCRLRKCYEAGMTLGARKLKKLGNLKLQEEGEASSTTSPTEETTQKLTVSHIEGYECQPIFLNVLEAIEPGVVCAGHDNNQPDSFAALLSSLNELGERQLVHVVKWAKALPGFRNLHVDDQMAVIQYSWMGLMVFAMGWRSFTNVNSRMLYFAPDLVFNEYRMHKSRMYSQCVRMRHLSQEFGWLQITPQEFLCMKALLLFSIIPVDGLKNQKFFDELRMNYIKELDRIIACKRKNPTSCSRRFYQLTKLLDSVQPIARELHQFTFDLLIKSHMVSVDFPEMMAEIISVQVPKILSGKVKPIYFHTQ

Progesterone receptor [2] = biological target: T1, Progesterone receptor; experiment: Antagonist activity at human progesterone receptor expressed in HEK293 cells assessed as inhibition of […]-induced transcriptional activity by GRE-driven luciferase reporter gene assay; type: functional, cell-based
Method in brief: (§1)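 Transcription assay in HEK293 cells cotransfected with full-length human receptor. Values are geometric means of at least duplicate determinations.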

[3] = biological target: T3, Progesterone receptor (Homo sapiens) (UniProt P06401); experiment: Antagonist activity at human progesterone receptor expressed in HEK293 cells assessed as inhibition of […]-induced transcriptional activity by GRE-driven luciferase reporter gene assay relative to untreated control; type: functional, cell-based; design: concentration or dose not given beside the values; conditions: concentration not given here; method in brief: as §1
T3 sequence (whole entry): T1 sequence (P06401 whole entry)

[4] = biological target: T4, Mineralocorticoid receptor (Homo sapiens) (UniProt P08235); experiment: Antagonist activity at human mineralocorticoid receptor expressed in HEK293 cells assessed as inhibition of […]-induced transcriptional activity by GRE-driven luciferase reporter gene assay relative to untreated control; type: functional, cell-based; design: concentration or dose not given beside the values; conditions: concentration not given here; method in brief: as §1
T4 sequence (whole entry): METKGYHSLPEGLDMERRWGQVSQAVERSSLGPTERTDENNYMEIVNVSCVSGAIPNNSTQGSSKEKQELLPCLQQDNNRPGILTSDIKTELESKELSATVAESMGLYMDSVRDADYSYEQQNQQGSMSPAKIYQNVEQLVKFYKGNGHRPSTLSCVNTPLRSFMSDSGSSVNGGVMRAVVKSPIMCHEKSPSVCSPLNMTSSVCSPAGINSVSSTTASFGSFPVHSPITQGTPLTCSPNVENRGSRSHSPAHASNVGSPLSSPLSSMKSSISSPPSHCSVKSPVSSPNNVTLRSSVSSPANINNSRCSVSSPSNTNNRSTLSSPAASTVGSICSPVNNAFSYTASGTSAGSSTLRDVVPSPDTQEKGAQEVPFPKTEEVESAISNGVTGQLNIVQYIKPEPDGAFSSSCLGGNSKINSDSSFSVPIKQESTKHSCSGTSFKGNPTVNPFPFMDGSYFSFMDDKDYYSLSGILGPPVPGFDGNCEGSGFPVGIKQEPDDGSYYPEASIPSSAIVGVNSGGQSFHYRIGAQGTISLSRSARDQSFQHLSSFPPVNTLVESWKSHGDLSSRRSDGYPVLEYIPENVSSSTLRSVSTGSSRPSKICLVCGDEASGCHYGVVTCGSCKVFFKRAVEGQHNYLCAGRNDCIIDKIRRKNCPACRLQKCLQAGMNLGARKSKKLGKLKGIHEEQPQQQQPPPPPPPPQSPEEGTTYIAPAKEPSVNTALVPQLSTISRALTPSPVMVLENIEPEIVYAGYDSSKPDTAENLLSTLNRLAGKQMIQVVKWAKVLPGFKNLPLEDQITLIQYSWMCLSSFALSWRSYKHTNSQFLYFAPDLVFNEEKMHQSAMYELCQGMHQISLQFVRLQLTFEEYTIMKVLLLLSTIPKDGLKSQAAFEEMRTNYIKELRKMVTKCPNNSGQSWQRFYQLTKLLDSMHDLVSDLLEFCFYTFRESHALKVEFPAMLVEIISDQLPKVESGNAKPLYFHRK

Rattus norvegicus = experiment: Antagonist activity at progesterone receptor in orally dosed ovariectomized Sprague-Dawley rat assessed as reversal of R5020-induced down-regulation of estradiol-induced increase in complement 3 mRNA expression by C3 rat uterine assay; type: functional; conditions: po
Method in brief: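 Ovariectomized rats dosed orally (mg/kg dose response). Estrogen (E2, 0.05 mg/kg) induces complement C3 mRNA in uterus. Progestin R5020 (0.1 mg/kg) down-regulates it. Read-out is reversal of the R5020 effect, expressed as fold over asoprisnil (5 mg/kg). ED50 derived from the dose response.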

Oryctolagus cuniculus [5] = experiment: Antagonist activity at progesterone receptor in estrogen-primed immature New Zealand White rabbit assessed as inhibition of progesterone-induced endometrial transformation at 1 mg/kg, sc by McPhail assay; type: functional, organism-based; design: dose 1 mg/kg
Method in brief: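 Immature rabbits primed with estrogen, given progesterone 1 mg/kg with test compound at various sc doses. Endometrial transformation scored by McPhail Index.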

Oryctolagus cuniculus [6] = experiment: Agonist activity at progesterone receptor in estrogen-primed immature New Zealand White rabbit assessed as stimulation of progesterone-induced endometrial transformation at 30 mg/kg, sc by McPhail assay; type: functional, organism-based; design: dose 30 mg/kg
Method in brief: (§2)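 Immature rabbits primed with estrogen, dosed sc without progesterone. Endometrial transformation scored by McPhail Index.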

Oryctolagus cuniculus [7] = experiment: Agonist activity at progesterone receptor in sc dosed estrogen-primed immature New Zealand White rabbit assessed as stimulation of progesterone-induced endometrial transformation by McPhail assay; type: functional, organism-based; method in brief: as §2

## C[C@](c1ccc(F)cc1F)(c1c[nH]c2c(NS(C)(=O)=O)cccc12)C1CC1
Progesterone receptor [1]
  Ki: 1230 nM
Androgen receptor
  Ki: 676 nM
Progesterone receptor [2]
  IC50: 2020 nM
[3]
  inhibition: 94.5%
[4]
  inhibition: 87%

## C[C@@](c1ccc(F)cc1F)(c1c[nH]c2c(NS(C)(=O)=O)cccc12)C1CC1
Progesterone receptor [1]
  Ki: 464 nM
Androgen receptor
  Ki: 211 nM
Progesterone receptor [2]
  IC50: 715 nM
[3]
  inhibition: 89.7%
[4]
  inhibition: 62.9%

## COC[C@]1(OC)CC[C@H]2[C@@H]3CCC4=CC(=O)CCC4=C3[C@@H](c3ccc(/C=N/O)cc3)C[C@@]21C [ASOPRISNIL]
Rattus norvegicus
  ED50: 0.31 mg/kg
Oryctolagus cuniculus [5]
  Activity: Active
Oryctolagus cuniculus [6]
  Activity: Active

## CC#C[C@]1(O)CC[C@H]2[C@@H]3CCC4=CC(=O)CCC4=C3[C@@H](c3ccc(N(C)C)cc3)C[C@@]21C
Oryctolagus cuniculus [5]
  Activity: Active
Oryctolagus cuniculus [7]
  Activity: inactive
